Data reported in ChEMBL document CHEMBL4145511, “Synthesis and leishmanicidal activity of eugenol derivatives bearing 1,2,3-triazole functionalities” (Eur J Med Chem, 2018).
In brackets after ≈: the same amount, converted by molar mass. Activity calls are given as the source filed them. The calls are words filed in the database; no cut-off is given here.

Legend:
Leishmania amazonensis [1] = assay: Antileishmanial activity against GFP expressing Leishmania amazonensis WHOM/BR/75/Josefa promastigote forms after 72 hrs by fluorescence assay; format: functional, organism-based
Procedure, shortened: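 GFP-transfected L. amazonensis WHOM/BR/75/Josefa promastigotes grown at 26 °C in M199 with penicillin, streptomycin, 10% heat-inactivated fetal calf serum and 2% human urine, kept under geneticin selection. Compounds dissolved in DMSO (final ≤1%), medium with 5% HIFCS, 72 h at 27 °C. Fluorescence read at 435/538 nm; triplicates, percent inhibition versus medium-only control.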

Leishmania amazonensis [2] = assay: Antileishmanial activity against Leishmania amazonensis WHOM/BR/75/Josefa amastigote forms infected in BALB/c mouse peritoneal macrophages after 48 hrs by optical microscopy; format: functional, organism-based
Procedure, shortened: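 BALB/c mouse peritoneal macrophages collected in ice-cold DMEM, plated at 2 × 10⁶/mL, and held 1 h at 37 °C with 4% CO₂. Non-adherent cells were washed off with PBS. Stationary-phase promastigotes were added at a 5:1 parasite:macrophage ratio at 35 °C with 5% CO₂, and free parasites were washed off after 4 h. After 48 h of treatment, slides were stained with a hematological dye and parasites were counted by optical microscopy.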

Leishmania amazonensis [3] = assay: Antileishmanial activity against Leishmania amazonensis WHOM/BR/75/Josefa amastigote forms infected in BALB/c mouse peritoneal macrophages after 72 hrs by hematological staining-based microscopic analysis; format: functional, organism-based
Procedure, shortened: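 Peritoneal macrophages from BALB/c mice collected in ice-cold DMEM, plated at 2 × 10⁶/mL in chamber slides, 1 h at 37 °C and 4% CO₂, non-adherent cells washed off. Infected with stationary-phase promastigotes at 5:1 parasite/macrophage, free parasites washed off after 4 h. Treated, then stained with a hematological dye and amastigotes counted by optical microscopy; triplicate means.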

Peritoneal macrophage [4] = assay: Cytotoxicity against BALB/c mouse peritoneal macrophages at 1 to 100 umol/L after 48 hrs by optical microscopy; format: cell-based
[5] = (§1) Cytotoxicity against BALB/c mouse peritoneal macrophages assessed as increase in LDH release; format: cell-based, Peritoneal macrophage; conditions: BALB/c, peritoneal macrophages, read-out: LD50 (the source's name)
Procedure, shortened: (§2)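 LDH released into the medium from macrophages was read at 340 nm. Cells in 2% Triton X-100 gave maximum release and cells in medium gave minimum release. Release was expressed as percent of the positive control, and the 50% value was obtained by linear regression.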

[6] = Selectivity index, ratio of LD50 for BALB/c mouse peritoneal macrophages to IC50 for antileishmanial activity against Leishmania amazonensis WHOM/BR/75/Josefa amastigote forms; format: toxicity; conditions: for selectivity ratio: BALB/c, peritoneal macrophages, read-out: Selectivity Index
Peritoneal macrophage [7] = assay: Induction of nitric oxide production in BALB/c mouse peritoneal macrophages; format: functional, cell-based
Leishmania amazonensis [8] = assay: Antileishmanial activity against Leishmania amazonensis MHOM/BR/75/Josefa promastigote forms by trypan blue assay; format: functional, organism-based
Peritoneal macrophage [9] = assay: as §1; format: cell-based; conditions: peritoneal macrophage; procedure, shortened: as §2
[10] = Leishmania amazonensis, WHOM/BR/75/Josefa, 72 h, read-out: IC50

| Molecule | IC50 (Leishmania amazonensis [1]) | also measured |
| --- | --- | --- |
| C=CCc1ccc(OCCCc2cn(Cc3ccc(C)cc3)nn2)c(OC)c1 | 7.4 µM | Activity (Leishmania amazonensis [2]): Active; IC50 (Leishmania amazonensis [3]; [10]): 1.6 µM; Activity (Peritoneal macrophage [4]): Non-Toxic; CC50 [5]: 212 µM; selectivity ratio [6]: 132; Activity (Peritoneal macrophage [7]): inactive |
| C=CCc1ccc(OCCCc2cn(Cc3cccc(Br)c3)nn2)c(OC)c1 | 980 µM |  |
| C=CCc1ccc(OCCCc2cn(Cc3ccc(OC)cc3)nn2)c(OC)c1 | 120 µM |  |
| MEGLUMINE ANTIMONATE [listing 1 of 2 here] |  | Activity (Leishmania amazonensis [2]): Active |
| C=CCc1ccc(OCCCc2cn(Cc3ccc(F)c(F)c3)nn2)c(OC)c1 | 178 µM |  |
| C=CCc1ccc(O)c(OC)c1 [EUGENOL] |  | IC50 (Leishmania amazonensis [8]): 80 µg/mL (≈ 487 µM) |
| C=CCc1ccc(OCCCc2cn(Cc3ccccc3Br)nn2)c(OC)c1 | 913 µM |  |
| C=CCc1ccc(OCc2cn(Cc3ccc(Cl)cc3)nn2)c(OC)c1 | 1780 µM |  |
| MEGLUMINE ANTIMONATE [listing 2 of 2 here] |  | IC50 (Leishmania amazonensis [3]): 45.5 µg/mL; Activity (Peritoneal macrophage [4]): Non-Toxic; LD50 (Peritoneal macrophage [9]): 75.5 µg/mL; Selectivity Index [6]: 1.6 |
| C[C@@H]1[C@H](O)[C@@H](C)/C=C/C=C/C=C/C=C/C=C/C=C/C=C/[C@H](O[C@@H]2O[C@H](C)[C@@H](O)[C@H](N)[C@@H]2O)C[C@@H]2O[C@](O)(C[C@@H](O)C[C@@H](O)[C@H](O)CC[C@@H](O)C[C@@H](O)CC(=O)O[C@H]1C)C[C@H](O)[C@H]2C(=O)O [AMPHOTERICIN B] | 0.4 µM |  |
| C=CCc1ccc(OCCCc2cn(Cc3ccc(Cl)cc3)nn2)c(OC)c1 | 817 µM |  |
| C=CCc1ccc(OCc2cn(Cc3ccccc3)nn2)c(OC)c1 | 30.2 µM |  |
| C=CCc1ccc(OCc2cn(Cc3ccc(C)cc3)nn2)c(OC)c1 | 106 µM |  |
| C=CCc1ccc(OCc2cn(Cc3ccc(Br)cc3)nn2)c(OC)c1 | 993 µM |  |
| C=CCc1ccc(OCc2cn(Cc3ccccc3Br)nn2)c(OC)c1 | 160 µM |  |
| N=C(N)c1ccc(OCCCCCOc2ccc(C(=N)N)cc2)cc1 [PENTAMIDINE] | 4.2 µM | IC50 (Leishmania amazonensis [3]; [10]): 1.8 µM; CC50 [5]: 8.5 µM; selectivity ratio [6]: 4.7 |

More lines, in order of falling IC50 (Leishmania amazonensis [1]), values ahead:

| IC50 (Leishmania amazonensis [1]) | Molecule | also measured |
| --- | --- | --- |
| 2010 µM | C=CCc1ccc(OCc2cn(Cc3ccc(I)cc3)nn2)c(OC)c1 |  |
| 2010 µM | C=CCc1ccc(OCc2cn(Cc3ccc(C(F)(F)F)cc3)nn2)c(OC)c1 |  |
| 969 µM | C=CCc1ccc(OCc2cn(Cc3ccc(F)c(F)c3)nn2)c(OC)c1 |  |
| 425 µM | C=CCc1ccc(OCc2cn(Cc3ccc(OC)cc3)nn2)c(OC)c1 |  |
| 322 µM | C=CCc1ccc(OCc2cn(Cc3ccc(OC(F)(F)F)cc3)nn2)c(OC)c1 |  |
| 295 µM | C=CCc1ccc(OCCCc2cn(Cc3ccc(C(F)(F)F)cc3)nn2)c(OC)c1 |  |
| 287 µM | C=CCc1ccc(OCCCc2cn(Cc3ccc(Br)cc3)nn2)c(OC)c1 |  |
| 279 µM | C=CCc1ccc(OCCCc2cn(Cc3ccc(I)cc3)nn2)c(OC)c1 |  |
| 173 µM | C=CCc1ccc(OCCCc2cn(Cc3ccc([N+](=O)[O-])cc3)nn2)c(OC)c1 |  |
| 156 µM | C=CCc1ccc(OCc2cn(Cc3cccc(Br)c3)nn2)c(OC)c1 |  |
| 146 µM | C=CCc1ccc(OCCCc2cn(Cc3ccc(OC(F)(F)F)cc3)nn2)c(OC)c1 |  |
| 130 µM | C=CCc1ccc(OCc2cn(Cc3ccc([N+](=O)[O-])cc3)nn2)c(OC)c1 |  |
| 59.4 µM | C=CCc1ccc(OCc2cn(Cc3ccc(F)cc3)nn2)c(OC)c1 |  |
| 49.2 µM | C=CCc1ccc(OCc2cn(Cc3cc(Cl)ccc3Cl)nn2)c(OC)c1 |  |
| 37.9 µM | C=CCc1ccc(OCCCc2cn(Cc3ccccc3)nn2)c(OC)c1 |  |
| 32.2 µM | C=CCc1ccc(OCCCc2cn(Cc3ccc(F)cc3)nn2)c(OC)c1 |  |
